# IDH1 R132H inh: inhibitors of human IDH1 R132H; IDH1 R132H reductase, diaphorase/resazurin fluorescence, 60 min; inhibition, % at 10 µM; 0.18% of 70,000 active; in the data active means inhibition above about 34%; inconclusive means no clear call, values can overlap the other calls; inactive means below about 11%;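 further: 0% = DMSO and 100% = no enzyme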
# Target sequence (O75874 whole entry R132H): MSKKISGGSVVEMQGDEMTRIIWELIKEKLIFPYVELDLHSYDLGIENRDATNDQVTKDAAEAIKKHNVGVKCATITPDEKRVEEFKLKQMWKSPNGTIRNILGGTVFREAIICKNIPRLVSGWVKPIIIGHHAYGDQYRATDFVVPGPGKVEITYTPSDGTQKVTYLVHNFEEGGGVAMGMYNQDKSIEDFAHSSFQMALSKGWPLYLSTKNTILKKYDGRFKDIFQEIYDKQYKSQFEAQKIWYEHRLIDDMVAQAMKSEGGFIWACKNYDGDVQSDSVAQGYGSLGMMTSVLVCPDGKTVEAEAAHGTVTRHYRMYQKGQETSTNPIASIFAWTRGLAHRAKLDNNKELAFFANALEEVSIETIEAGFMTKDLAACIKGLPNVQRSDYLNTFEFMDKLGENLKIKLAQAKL
# Pf Dd2 inh: inhibitors of Plasmodium falciparum Dd2 growth. activity change, % at 10 µM. 2.3% of 94,000 active. P. falciparum Dd2 growth, SYBR Green, 72 h; stronger effect = lower value; in the data active means activity change below about -80%; inconclusive means no clear call, values can overlap the other calls
# Tcruzi prolif: inhibitors of T. cruzi proliferation; AID 624255; inhibition, % at 8.34 µM; T. cruzi beta-gal in NIH3T3, GalScreen luminescence, 90 h; 5.9% of 77,000 active;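 active means mean inhibition above about 93%, with at least 55% of replicates each passing it, limit read from the data, passing the limit was not always enough; inconclusive means only one of those two conditions holds; inactive means neither condition holds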
# GASC1 inh: inhibitors of human demethylase GASC-1 KDM4C | Q9H3R0 | GST-KDM4C 2-372, H3K9me3 peptide, LANCE TR-FRET | inhibition, % at 12.5 µM | 0.15% of 96,000 active | AID 720574;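 active means mean replicate inhibition above about 25%, with at least 55% of replicates also reaching it, limit read from the data, passing the limit was not always enough; inconclusive means only one of those two conditions met; inactive means neither condition met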
#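 Material: N-terminal GST-fused human GASC-1 (KDM4C) fragment, residues 2-372. Input: 10 nM enzyme. Incubation: enzyme reaction 30 min, then detection 60 min, both room temperature. Doses: one test concentration per compound. Read-out basis: inhibition from TR-FRET ratio decrease. Detection: LANCE TR-FRET, excitation 340 nm, emissions 618 and 671 nm.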
# * = called active by the depositor; ? = inconclusive; nt = not tested or not shown. Shown are actives, neighbours in structure and some others; about 5.8% of the full set was active somewhere.
SMILES,IDH1 R132H inh,Pf Dd2 inh,Tcruzi prolif,GASC1 inh
O=C(NCCCn1ccnc1)c1cc(-c2ccc(Br)cc2)nc2ccccc12,42*,nt,nt,nt
C[C@@H]1CN([C@@H](C)CO)C(=O)c2cc(NC(=O)Cc3cn(C)c4ccccc34)ccc2O[C@@H]1CN(C)Cc1ccc(Cl)c(Cl)c1,-6,-20,84,-1
C[C@@H]1CN([C@@H](C)CO)S(=O)(=O)c2ccc(C#CCN(C)C)cc2O[C@H]1CN(C)CC1CCCC1,-2,-83*,88,0
C[C@H](CO)N1C[C@H](C)[C@H](CN(C)C(=O)c2ccc3c(c2)OCO3)Oc2cc(-c3ccccc3)ccc2S1(=O)=O,0,-27,nt,-1
C/C=C/c1ccc2c(c1)[C@H]1[C@H](CCN1C(=O)c1cccc(F)c1)[C@H](CO)N2,nt,-93*,nt,0
O=C(O)c1cc(N(Cc2ccccc2O)Cc2cc(O)ccc2O)ccc1O,41*,nt,nt,nt
Cc1ccc(S(=O)(=O)N(C)C[C@H]2OCCCC[C@@H](C)Oc3ccc(NC(=O)c4ccccc4)cc3C(=O)N([C@@H](C)CO)C[C@@H]2C)cc1,nt,?,46,-2
C[C@H](CO)N1C[C@H](C)[C@@H](CN(C)S(=O)(=O)c2ccc(C(F)(F)F)cc2)OCc2ccccc2-c2c(n(C)c3ccccc23)C1=O,nt,-90*,nt,-1
C[C@@H]1CCCCO[C@H](CN(C)C(=O)Nc2ccc(C(F)(F)F)cc2)[C@@H](C)CN([C@H](C)CO)C(=O)c2cc(NC(=O)Nc3ccc(F)cc3)ccc2O1,0,-23,?,0
COCC(=O)N(C)C[C@H]1Oc2cc(C#Cc3cccnc3)ccc2S(=O)(=O)N([C@H](C)CO)C[C@@H]1C,5,-10,nt,1
CO[C@H]1CN(C)C(=O)c2ccc(NS(=O)(=O)c3ccc(C)cc3)cc2OC[C@@H](C)N(Cc2nccs2)C[C@H]1C,0,-9,75,-2
COc1cccc(S(=O)(=O)Nc2ccc3c(c2)[C@H]2C[C@@H](CC(=O)NCc4cccc(F)c4)O[C@H](CO)[C@H]2O3)c1,-1,-6,44,-4
COCCNC(=O)C[C@@H]1C[C@H]2c3cc(N(C)C)ccc3O[C@H]2[C@H](CO)O1,0,-16,nt,39*
CCCNC(=O)N1CC2(CN(C(=O)C3CCC3)C2)c2c([nH]c3cc(OC)ccc23)[C@H]1CO,nt,-85*,nt,0
Cc1noc(C)c1NC(=O)N1C[C@@H](O)COC[C@@H]2O[C@@H](CC(=O)NCC3CC3)CC[C@H]21,nt,nt,77,1
Cc1ccc(S(=O)(=O)Nc2ccc3c(c2)CC(=O)N([C@@H](C)CO)C[C@@H](C)[C@H](CN(C)S(=O)(=O)c2ccccc2)O3)cc1,0,-33,44,-2
C[C@H](CO)N1C[C@H](C)[C@H](CN(C)C(=O)Nc2ccccc2)OCCCC[C@H](C)Oc2ccc(NC(=O)c3ccccc3)cc2C1=O,-1,-19,71,0
C/C=C/c1ccc([C@@H]2[C@@H](CO)N(C(=O)CN(C)C)C23CN(C(=O)C2CCOCC2)C3)cc1,nt,15,nt,1
COc1ccc(NC(=O)Nc2ccc3c(c2)C(=O)N([C@H](C)CO)C[C@H](C)[C@H](CN(C)Cc2ccc(C(F)(F)F)cc2)OCCCC[C@@H](C)O3)cc1,nt,-25,84,-1
CC(C)C(=O)Nc1ccc2c(c1)C(=O)N(C)[C@H]1CC[C@H](CC(=O)NC3CCCC3)O[C@H]1CO2,nt,-9,-27,1
O=C(C[C@@H]1CC[C@@H]2[C@H](COC[C@H](O)CN2Cc2ccc(Oc3ccccc3)cc2)O1)N1CCOCC1,nt,-5,7,0
C[C@@H]1CN([C@H](C)CO)C(=O)c2cc(NC(=O)Nc3ccccc3)ccc2O[C@@H](C)CCCCO[C@@H]1CN(C)C(=O)C1CCCCC1,-1,-86*,73,nt
O=C(C1CCCC1)N1CCCCN2[C@@H](CO)[C@@H](c3ccc(C#CC4CC4)cc3)[C@@H]2C1,nt,-39,93,nt
CO[C@H]1CN(C)C(=O)c2ccc(NC(=O)c3ccc(-c4ccccc4)cc3)cc2OC[C@@H](C)NC[C@@H]1C,0,-92*,-32,-2
C[C@@H]1CN([C@H](C)CO)C(=O)Cc2cc(NC(=O)CCCCCC(=O)Nc3ccccc3N)ccc2O[C@H]1CN(C)S(=O)(=O)c1ccc(Cl)cc1,1,-51,-13,-1
SMILES,IDH1 R132H inh,Pf Dd2 inh,Tcruzi prolif,GASC1 inh
COc1cccc(-c2ccc3c(c2)O[C@H](CN(C)Cc2cncnc2)[C@@H](C)CN([C@@H](C)CO)S3(=O)=O)c1,0,-10,58,-4
C[C@@H]1CN([C@@H](C)CO)C(=O)c2cccc(NS(=O)(=O)c3ccccc3)c2O[C@@H]1CN(C)Cc1ccc(C(=O)Nc2ccccc2N)cc1,nt,-92*,81,-2
COc1ccc(S(=O)(=O)N(C)C[C@H]2OCCCC[C@@H](C)Oc3ccc(NS(=O)(=O)c4ccccc4)cc3C(=O)N([C@H](C)CO)C[C@@H]2C)cc1,-1,nt,nt,1
CO[C@@H]1CN(C)C(=O)c2cc(NC(=O)c3ccc(Oc4ccccc4)cc3)ccc2OC[C@@H](C)NC[C@@H]1C,0,-92*,7,-1
CO[C@@H]1CN(C)C(=O)c2ccc(NC(=O)c3ccc(-c4ccccc4)cc3)cc2OC[C@@H](C)NC[C@@H]1C,nt,-86*,nt,-2
COc1ccc(NC(=O)Nc2ccc3c(c2)C(=O)N([C@H](C)CO)C[C@@H](C)[C@H](CN(C)Cc2ccc(C(F)(F)F)cc2)OCCCC[C@H](C)O3)cc1,-3,-87*,59,0
C[C@H]1CN([C@@H](C)CO)C(=O)c2cc(-c3cccnc3)cnc2O[C@H]1CN(C)C,-1,41,-46,5
Cc1ccc(S(=O)(=O)N(CCC#N)CCC#N)cc1,0,nt,nt,nt
C[C@@H]1CCCCO[C@@H](CN(C)C(=O)C2CCCCC2)[C@@H](C)CN([C@@H](C)CO)C(=O)c2cc(NC(=O)Nc3ccc(F)cc3)ccc2O1,nt,-79,76,0
O=C(C[C@@H]1C=C[C@@H](NC(=O)c2ccc3c(c2)OCO3)[C@@H](CO)O1)NCc1ccc(F)cc1,0,6,-47,0
O=C(O)C[C@@H]1C[C@@H]2c3cc(NS(=O)(=O)c4ccccc4)ccc3O[C@@H]2[C@H](CO)O1,nt,-94*,nt,1
C[C@@H]1CN([C@@H](C)CO)C(=O)c2c(c3ccccc3n2C)-c2ccccc2CO[C@@H]1CN(C)C(=O)[C@H](C)c1ccccc1,nt,-87*,nt,-4
C[C@@H]1CN([C@@H](C)CO)C(=O)c2cc(NC(=O)c3ccncc3)ccc2O[C@@H](C)CCCCO[C@@H]1CN(C)C(=O)Nc1cccc2ccccc12,-1,-84*,53,3
C[C@H]1CN([C@@H](C)CO)C(=O)c2cc(C#Cc3ccccc3)cnc2O[C@@H]1CN(C)C(=O)CCN1CCCCC1,-1,-52,26,-4
COc1ccc2c3c([nH]c2c1)[C@H](CO)N(Cc1cc(F)ccc1F)CC31CN(C(=O)C2CCC2)C1,nt,-88*,nt,0
C[C@@H]1CN([C@@H](C)CO)C(=O)c2c(c3ccccc3n2C)-c2ccccc2CO[C@@H]1CN(C)Cc1ccccc1C(F)(F)F,nt,-87*,nt,-3
C[C@@H]1CN([C@H](C)CO)C(=O)c2cc(NC(=O)c3ccncc3)ccc2O[C@@H](C)CCCCO[C@@H]1CN(C)C(=O)Nc1cccc2ccccc12,2,-90*,nt,0
COc1ccccc1C#Cc1ccc([C@H]2[C@@H](C#N)N(C(=O)C3CCCCC3)[C@H]2CO)cc1,nt,-92*,84,nt
C[C@@H]1CN([C@@H](C)CO)C(=O)c2cc(NC(=O)Cc3ccccc3)ccc2O[C@@H](C)CCCCO[C@@H]1CN(C)C(=O)Nc1cccc2ccccc12,4,-94*,1,-2
